“And” between values parts separate entries of the source, which are not always exact repeats. Equal values may be shown once. Read-outs that look alike come from different tables or passages of the source. One block for each compound: values may come before it.
What was measured:
[1] = biological target: hMT1 (Homo sapiens, UniProt P48039); assay: GloSensor cAMP assay; assay type: cell-based; details: for hMT1 Schild slope: Schild analysis, antagonism of melatonin, cAMP
[2] = biological target: T1, hMT2 (Homo sapiens, UniProt P49286); assay: cell-based; assay type: cell-based; details: for hMT2 Schild slope: Schild analysis, antagonism of melatonin
T1 sequence (P49286 1-362): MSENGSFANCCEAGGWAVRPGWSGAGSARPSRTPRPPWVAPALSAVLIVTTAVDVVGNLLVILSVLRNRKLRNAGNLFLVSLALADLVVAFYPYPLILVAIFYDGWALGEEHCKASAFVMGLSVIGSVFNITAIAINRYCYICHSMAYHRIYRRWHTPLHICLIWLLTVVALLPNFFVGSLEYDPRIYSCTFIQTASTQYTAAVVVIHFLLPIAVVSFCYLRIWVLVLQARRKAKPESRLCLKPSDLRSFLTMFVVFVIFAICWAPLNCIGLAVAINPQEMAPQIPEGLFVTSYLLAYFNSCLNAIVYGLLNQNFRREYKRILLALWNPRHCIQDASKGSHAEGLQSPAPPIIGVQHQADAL

[3] = biological target: T2, mMT1 (Mus musculus, UniProt Q61184); assay: GloSensor cAMP assay; assay type: cell-based; details: for Emax: HEK293, read-out: mMT1 Emax
T2 sequence (Q61184 whole entry): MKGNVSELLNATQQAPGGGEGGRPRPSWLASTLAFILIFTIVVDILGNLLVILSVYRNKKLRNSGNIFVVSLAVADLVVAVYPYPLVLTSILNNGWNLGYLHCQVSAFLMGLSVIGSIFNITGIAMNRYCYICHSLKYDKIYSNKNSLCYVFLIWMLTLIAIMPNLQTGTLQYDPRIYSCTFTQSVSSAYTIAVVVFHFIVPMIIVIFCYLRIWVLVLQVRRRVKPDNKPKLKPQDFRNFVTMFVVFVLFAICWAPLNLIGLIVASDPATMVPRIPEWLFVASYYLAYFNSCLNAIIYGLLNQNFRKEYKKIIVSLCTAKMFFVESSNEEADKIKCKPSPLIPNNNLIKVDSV
In short: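 HEK293T cells in DMEM with 10% dialyzed FBS were co-transfected with a mouse MT1 or MT2 (de-Tango-ized) construct plus GloSensor DNA (8 μg each). Next day, cells were seeded at 20,000/well in DMEM with 1% dialyzed FBS for 24 h, then switched to HBSS, 20 mM HEPES pH 7.4, 0.1% BSA. Inhibition of isoproterenol-stimulated cAMP was read by luminescence.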

[4] = Plasma pharmacokinetics and brain distribution; assay type: in vivo; details: male, C57BL/6, mouse, iv, 2 mg/kg; for Kp at 30 min: brain and plasma; for AUC / Cmax / Vd / clearance / half-life: plasma
In short: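 Male C57BL/6 mice (nine) got a single 2 mg/kg IV dose in 5% N-methyl pyrrolidone, 5% Solutol HS-15, 90% saline. Retro-orbital blood (~60 μL, three mice per time point, light isoflurane) was taken at 0.08–24 hr and plasma stored at -70°C. Brains were collected at 0.5, 4 and 24 hr and homogenized in ice-cold PBS pH 7.4 at three times brain weight.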

[5] = test system: C3H/HeN mice (WT, MT1KO, MT2KO); assay: Re-entrainment; assay type: in vivo, mouse
[6] = test system: C3H/HeN mice (WT, MT1KO, MT2KO); details: cited from earlier work
[7] = biological target: T2, mMT1; assay: 2-[125I]-iodomelatonin competition binding, CHO cell membranes; details: read-out: KD mMT1
[8] = test system: C3H/HeN mice (WT, MT1KO, MT2KO); assay: Phase shift of circadian running wheel activity onset in constant dark; assay type: in vivo; details: CT 10; 0.9 μg/mouse (about 0.03 mg/Kg)
[9] = hMT1 pEC50, inhibition of isoproterenol-stimulated cAMP, HEK cells, agonist
[10] = hMT2 pEC50, inhibition of isoproterenol-stimulated cAMP, HEK cells, agonist
[11] = MT2 activity, none detectable up to, cAMP assay
[12] = hMT1 pEC50 (Inverse), inverse agonist, isoproterenol-stimulated cAMP, HEK cells
[13] = pEC50 MT1 (IA), inverse agonist, as summarised in PK table
[14] = hMT2 pEC50 (Inverse), inverse agonist, isoproterenol-stimulated cAMP, HEK cells

Chain of hMT1 (P48039 whole entry): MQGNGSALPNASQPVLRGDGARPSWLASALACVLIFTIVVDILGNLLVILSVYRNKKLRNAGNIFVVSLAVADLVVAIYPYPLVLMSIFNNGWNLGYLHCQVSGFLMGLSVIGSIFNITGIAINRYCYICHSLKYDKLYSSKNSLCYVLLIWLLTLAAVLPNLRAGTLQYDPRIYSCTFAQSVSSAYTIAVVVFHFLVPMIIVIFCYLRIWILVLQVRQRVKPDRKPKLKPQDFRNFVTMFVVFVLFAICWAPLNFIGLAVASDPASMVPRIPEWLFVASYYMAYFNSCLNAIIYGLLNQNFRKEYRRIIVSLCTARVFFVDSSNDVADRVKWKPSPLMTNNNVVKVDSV

SMILES: CC(C)c1ccc(CNc2cccc(-c3nnc[nH]3)c2)cc1 [ZINC157673384]
Kb [1]: 12.6 nM
Emax ([1]; HEK293, read-out: hMT1 % Emax (Inverse)): 47%
Emax ([1]; HEK293, read-out: hMT1 Emax): -47 ± 12%
hMT1 Schild slope [1]: 0.80 ± 0.04
EC50 [1, 12]: 20.9 nM
EC50 [1, 13]: 20 nM
Kb [2]: 200 nM
Emax ([2]; HEK293, read-out: hMT2 % Emax (Inverse)): 153%
Emax ([2]; HEK293, read-out: hMT2 Emax): -153 ± 14%
hMT2 Schild slope ([2]; cAMP): 1.0 ± 0.1
EC50 [2, 14]: 661 nM
EC50 ([2]; pEC50 MT2 (IA), inverse agonist, as summarised in PK table): 631 nM
EC50 [3]: 100 nM
Emax [3]: -49 ± 3%
Kp at 30 min [4]: 1.43
AUC [4]: 564 ng·h/mL
Cmax [4]: 1300 ng/mL
Vd [4]: 1.38 L/kg
clearance [4]: 58.5 mL/min/kg
half-life [4]: 19.2 min

SMILES: COc1ccc2[nH]cc(CCNC(C)=O)c2c1 [melatonin]
effect on re-entrainment ([5]; 30 μg/mouse): accelerates re-entrainment
ED50 (phase advance) [6]: 0.72 μg/mouse

SMILES: Cc1nc(-c2cccc(NCc3ccccc3Cl)c2)n[nH]1 [ZINC37781618]
EC50 ([1]; hMT1 pEC50 (inactive analog), tested at concentrations up to 30μM): > 31600 nM
EC50 ([2]; hMT2 pEC50 (inactive analog), tested at concentrations up to 30μM): > 31600 nM

SMILES: Cc1cc(=O)n2ccn(CCc3ccc4c(c3)OC(F)(F)O4)c2n1 [ZINC664088238]
EC50 [1, 9]: > 10000 nM

SMILES: CC(=O)NCCc1c(Cc2ccccc2)[nH]c2ccccc12 [luzindole]
effect on re-entrainment ([5]; 300 μg/mouse): decelerates re-entrainment

SMILES: CN(Cc1ccncc1)c1ccnc(Cl)c1 [ZINC223593565]
Emax ([1]; HEK293, read-out: hMT1 % Emax): 86%
EC50 [1, 9]: 398 nM
Emax ([2]; HEK293, read-out: hMT2 % Emax): 58%
EC50 [2, 10]: 355 nM

SMILES: Clc1ccc(CNc2cccc(-c3nnc[nH]3)c2)c(Br)c1 [ZINC555417447]
hMT1 Schild slope [1]: 0.98 ± 0.03
EC50 [1, 12]: 40.7 nM and 39.8 nM
EC50 [1, 13]: 39.8 nM
hMT2 Schild slope ([2]; cAMP): 1.3 ± 0.4
EC50 [2, 14]: 2000 nM
EC50 [3]: 63.1 nM
Emax [3]: -56 ± 5%
advance of the onset of activity [8]: approximately 1 hour
Kp at 30 min [4]: 3.03
AUC [4]: 494 ng·h/mL
Cmax [4]: 1950 ng/mL
Vd [4]: 1.11 L/kg
clearance [4]: 67.1 mL/min/kg
half-life [4]: 16.2 min

Second part, the compound after the results:

Emax ([1]; HEK293, read-out: hMT1 % Emax): 99%
EC50 [1, 9]: 1 nM
Emax ([2]; HEK293, read-out: hMT2 % Emax): 83%
EC50 [2, 10]: 2 nM
SMILES: COC(=O)c1ccc(CSc2nnc(C3CC3)[nH]2)s1 [ZINC159050207]

selectivity for MT2 over MT1 ([2]; cAMP): 89 fold
SMILES: COc1ccc(CN(C(=O)c2ccccc2F)c2ccncc2)cc1 [ZINC151192780]

EC50 [2, 11]: > 30000 nM
SMILES: COc1ccc(CN(C)C(=O)c2cccc(OC(F)F)c2)cc1O [ZINC353044322]

EC50 [2, 11]: > 30000 nM
SMILES: COc1cccc2c1CCN(C(=O)c1ccc(F)nc1)C2 [ZINC182731037]

EC50 [1, 9]: 158 nM
EC50 [2, 10]: 6.31 nM
Kp at 30 min [4]: 1.58
AUC [4]: 282 ng·h/mL
Cmax [4]: 1920 ng/mL
Vd [4]: 1.11 L/kg
clearance [4]: 118 mL/min/kg
half-life [4]: 17.4 min
SMILES: COc1ccc(Br)c(CNc2cccnc2)c1 [ZINC128734226]

Kd ([7]; GTP buffer): 0.201 nM
Kd ([7]; control buffer): 0.087 nM
SMILES: COc1ccc2[nH]c(I)c(CCNC(C)=O)c2c1 [2-[^125I]-iodomelatonin, 2-[^125I]-Iodomelatonin]

EC50 [1, 9]: > 10000 nM
SMILES: COc1ccc(CN(C(=O)c2scc(C)c2Cl)c2ccncc2)cc1 [ZINC485552623]

Emax ([1]; HEK293, read-out: hMT1 % Emax): 88%
EC50 [1, 9]: 2000 nM
melatonin receptor type selectivity (grouping) ([1]; hMT1 versus hMT2, cAMP assays): MT1-selective
SMILES: COc1ccc(CN(C(=O)[C@H]2C[C@@H]2C)c2ccncc2)cc1 [ZINC151209032]

From PMC7134359 (Nature, 2020)
